Only some compounds are listed: those with a hit (about 1.6% of all), similar ones and a draw of the others.
Neddyl block – inhibitors of cullin neddylation, primary screen, biochemical, TR-FRET, uHTS, NAE and Ubc12; 0.58% of 360,000 active; NEDD8-conjugating enzyme Ubc12 (Homo sapiens) + NEDD8-activating enzyme E1 regulatory …; calls only at 25 µM; in the data active = inhibition above about 36%
proCasp7 act – procaspase-7 activators, primary screen, counter-screen for procaspase-3 activator project, biochemical, absorbance, HTS, human | 0.093% of 330,000 active | activation, % at 8.5 µM | Caspase-7 (Homo sapiens), P55210 | recombinant procaspase-7, Ac-DEVD-pNA absorbance 405 nm; D23A/D198A/D206A triple mutant, cannot self-cleave; scale: DMSO 0, 5 µM enzyme 100 | AID 463210, 2010;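 active = percent activation above the screen-wide mean plus 3 SD, cut at about 25% in these data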
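Assay system – Uncleavable procaspase-7 mutant enzyme · Quantity – 2 µM procaspase-7 mutant as dispensed · Times – 1 h preincubation, 2 h reaction · Dosing – single nominal 8.5 µM compound dose, 0.8% DMSO final · Buffer or medium – Zinc-free 50 mM HEPES buffer, pH 7.4, with NaCl and Triton X-100 · Detection – Epi-absorbance of released pNA at 405 nm, two timepoints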
proKLK7 act – proKLK7 zymogen activators, primary screen, biochemical, fluorescence intensity; activation, % at 7 µM; 0.9% of 370,000 active; purified proKLK7, EDANS-DABCYL substrate fluorescence; 100% is mature enzyme control, 0% vehicle;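 active = activation above the mean of all tested compounds plus 3 SD, computed per campaign excluding outliers beyond control limits, cut at about 13% in these data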
Target sequence (P49862 whole entry, looked up): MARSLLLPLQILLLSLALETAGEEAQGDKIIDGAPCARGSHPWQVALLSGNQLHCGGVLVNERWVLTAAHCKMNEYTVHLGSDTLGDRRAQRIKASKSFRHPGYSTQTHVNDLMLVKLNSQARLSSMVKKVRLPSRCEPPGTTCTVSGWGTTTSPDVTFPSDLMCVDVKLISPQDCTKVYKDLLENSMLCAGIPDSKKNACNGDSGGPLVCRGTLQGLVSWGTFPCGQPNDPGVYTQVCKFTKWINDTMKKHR
procasp3 activ – activators of human procaspase-3 D3A mutant, primary screen, biochemical, absorbance, PC-3 D3A mutant, single concentration; Caspase-3 (Homo sapiens), P42574; recombinant procaspase-3 D3A, Ac-DEVD-pNA absorbance 405 nm; activation, % at 8.5 µM; 0.11% of 330,000 active; AID 463141, 2010;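 active = activation above the mean of all tested compounds plus 3 SD, cut at about 21% in these data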;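 also: 0% = DMSO alone and 100% = DMSO wells spiked with extra 5 µM PC-3 D3A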
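Evaluation: percent activation relative to control range; Material: Procaspase-3 D3A mutant, all three cleavage aspartates alanine; Compound: single dose, 8.5 µM nominal compound, 0.8% DMSO; Replication: one well per compound; Signal: absorbance at 405 nm, 0 and 120 min; Schedule: 1 h preincubation plus 2 h reaction at 25 °C.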
KLK7 act conf – proKLK7 zymogen activators, confirmation, biochemical, fluorescence intensity, triplicate; shares compounds with proKLK7 act; purified proKLK7, EDANS-DABCYL substrate fluorescence; scaled: vehicle 0, mature enzyme 100; activation, % at 7 µM; 68% of 3,200 active; AID 686949, 2013;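 active = activation, as change over the incubation, above the mean of all tested compounds plus 3 SD, cut at about 13% in these data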
EDANS-DABCYL int – EDANS-DABCYL substrate optical interference, artefact control for kallikrein-7 zymogen activator project, biochemical, fluorescence intensity, high throughput | shares compounds with proKLK7 act | no enzyme, 4 h; solvent 0%, active enzyme control 100% | activation, % at 7 µM | 80% of 3,200 active | AID 686952, 2013;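 active = activation above the all-compound mean plus 3 SD, ignoring values outside control-based bounds, cut at about 4.8% in these data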;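 also: value is the 4 h activation minus the activation read at time zero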
Numbers without * were called inactive; i = inactive; nt = no result shown; ! = not active in a repeat.

SMILES | Neddyl block | proCasp7 act | proKLK7 act | procasp3 activ | KLK7 act conf | EDANS-DABCYL int
CCOC(=O)N1CCC(NC(=O)c2ccc3c(c2)N(CC)CCS3)CC1 | nt | -12 | 27* | -3 | 7 | 5.2*
O=C(CCc1n[nH]c(=O)[nH]c1=O)Nc1cccc([N+](=O)[O-])c1 | i | -7 | 16* | 2 | -1 | 0
COc1ccc(NC(=S)Nc2ccc3c(c2)c(=O)n(C)n3-c2ccccc2)cc1 | nt | nt | 42* | nt | 36* | 48*
CNc1nc(-c2ccccc2)c2sccc2n1 | nt | nt | 26* | nt | 16* | 20*
Cc1ccc(-n2c(SCc3cccc4ccccc34)nnc2-c2ccccn2)cc1 | nt | nt | 1 | nt | nt | nt
CCOC(=O)c1cnn(-c2sc(C(=O)OCC)c(C)c2C(=O)OCC)c1N | i | 5 | 18* | 3 | 1 | 1
CC1C2=C(CC(C)(C)CC2=O)NC2=C1C(=O)CC(C)(C)C2 | nt | 0 | 19* | -5 | 74* | 73*
CN1Cc2nnn(CC3CCCCC3)c2-c2ccccc2S1(=O)=O | nt | nt | 1 | nt | nt | nt
COc1ccccc1[C@H]1C(c2ccc(F)cc2)=NN(c2ccccc2)[C@@H]1CO | nt | 13 | -58 | 10 | nt | nt
Cc1cccc2nc(-c3ccccc3)c(-c3ccc(CN4CCC5(CC4)CNc4ccccc45)cc3)nc12 | nt | nt | 0 | nt | nt | nt
COc1ccc(S(=O)(=O)N2CCN(CC(=O)N3CCc4ccccc4C3)CC2)cc1OC | i | 12 | 0 | 3 | nt | nt
Cn1c(=O)c2[nH]c(-c3ccccc3Cl)c(O)c2n(C)c1=O | i | 5 | 58* | -9 | 71* | 77*
NC(=O)c1ccccc1N=Cc1ccccn1 | i | 16 | 3 | 3 | nt | nt
CCC1CCCCN1Cc1c(O)ccc2c(=O)c(-c3ccccc3OC)coc12 (stereo not given) | nt | -2 | 35* | -12 | 51* | 71*
C=CC[C@H]1c2ccccc2[C@H]2N3N=Cc4ccccc4[C@H]3[C@H](CCCC)C(=O)N2N1C(=O)NCc1ccccc1 | nt | nt | 1 | nt | nt | nt
COc1cc2c(cc1NC(=O)CSc1nnc(-c3ccccc3C)n1Cc1ccco1)oc1ccccc12 | nt | nt | 0 | nt | nt | nt
CC1CCN(CCCNC(=O)c2coc3nc4ccccc4nc23)CC1 | nt | -4 | 49* | 0 | 64* | 69*
COC(=O)C1=CN(CCCN2CCCC2=O)C=C(C(=O)OC)C1c1ccccc1C(F)(F)F | nt | -4 | 9 | -3 | nt | nt
CCn1c(=O)c2cc(C(=O)NCC(OC)OC)sc2c2ccccc21 | nt | 3 | 1 | -2 | nt | nt
Oc1ccc(/C=N/NC(=S)NCc2ccco2)cc1 | i | -3 | -3 | 4 | nt | nt
Cc1nccc(-c2sc(-c3cccs3)nc2C)n1 | nt | 5 | 41* | -2 | 20* | 21*
Nc1c(Cl)cc(Cl)cc1C(=O)OCC(=O)NC1CC1 | nt | 6 | 22* | -3 | 36* | 33*
OCc1ccc(-c2cccc3nccn23)cc1 | nt | nt | 16* | nt | 15* | 14*
Cc1cc(=O)oc2c3c(cc(OCC(=O)NC(C)C)c12)OC(C)(C)CC3 | nt | nt | 23* | nt | 47* | 63*
Oc1ccc2c(c1)OCC1(O)Cc3cc(O)c(O)cc3C21 (stereo not given) | i | nt | 16* | nt | 58* | 57*
CC1(C)Cc2ccccc2-c2nc(NCCCO)[nH]c(=O)c21 | nt | 2 | 39* | 4 | -1 | -8
OC(c1cccc(F)c1)c1ncc(-c2ccc(C(F)(F)F)cc2)[nH]1 (stereo not given) | i | nt | 0 | nt | nt | nt
O=C1CCC(=O)N1c1nc2nc(-c3ccccc3)cc(-c3ccccc3)n2n1 | i | 2 | 31* | -4 | 40* | 44*
